Assay results pooled from the literature.
Each line is one published result; the experiments were not run side by side. ≈ marks a conversion by molar mass, not a printed value.

With `Cc1ccn2c(C(=O)N3CCN(Cc4cn(-c5ccc(F)c(Cl)c5)nn4)CC3)c(C)nc2c1` the IC50 was 174 µM (Leishmania major; parasite growth, resazurin; 72 h, promastigote).
For `Cn1nnc2c(C(N)=O)ncn2c1=O`, the EC50 was greater than 1000 µM (BGC-823; cell growth or viability).
The GI50 of `COc1ccc(-c2ccc(-c3ccc(C(=N)N)nc3)s2)cc1Cl` is reported as 1.76 µM (UACC-62; cell growth or viability, SRB).
For `Cc1ccc2nc(-c3ccccc3Cl)[nH]c2c1`, the MIC was 256 µg/mL (≈ 1050 µM) (Enterococcus faecalis; microbial growth, broth dilution; ATCC29212).
The EC50 of `CCCCCCCCCCCCNC(=S)NCCCC[C@H](NS(C)(=O)=O)C(=O)N[C@H](C)C(=O)N[C@@H](CCCNC(=N)N)C(=O)N1CCOCC1` is reported as 89.8 to 126 µM (HeLa; cell growth or viability, MTT; 72 h).
With `Clc1ccc(-c2nc3ccccc3n2Cc2ccccc2)cc1Cl` the MIC was 128 µg/mL (≈ 362 µM) (Enterococcus faecalis; microbial growth, broth dilution; ATCC29212).
`Cc1nc2ccc(Cl)cn2c1C(=O)N1CCN(CCn2cc(-c3ccc(C(C)(C)C)cc3)nn2)CC1` has an IC50 of 171 µM (Leishmania major; parasite growth, resazurin; 72 h, promastigote).
For `COc1cc(-c2ccc(-c3ccc(C(=N)N)nc3)s2)cc(OC)c1OC`, the GI50 was 2.09 µM (SK-MEL-2; cell growth or viability, SRB).
